Test results reported in ChEMBL document CHEMBL3526002, “Tissue distribution and identification of radioactivity components at elimination phase after oral administration of [¹⁴C]CS-1036, an α-amylase inhibitor, to rats” (Drug Metab Dispos, 2013).

Key:
Harderian gland [1] = test: Drug uptake in albino F344/DuCrlCrlj rat harderian gland at 5 mg/kg, po after 168 hrs by liquid scintillation counting; type: ADME, organism-based; parameters: dose 5 mg/kg, dosed compound name [14C]CS-1036, route oral; details: in vivo
[2] = Drug uptake in albino F344/DuCrlCrlj rat mandibular gland assessed as ng equivalent of CS-1036 at 5 mg/kg, po after 24 hrs by liquid scintillation counting; type: ADME, organism-based; parameters: dose 5 mg/kg, dosed compound name [14C]CS-1036, route oral; details: in vivo
Thymus [3] = test: Drug uptake in albino F344/DuCrlCrlj rat thymus at 5 mg/kg, po after 336 hrs by liquid scintillation counting; type: ADME, organism-based; parameters: dose 5 mg/kg, dosed compound name [14C]CS-1036, route oral; details: in vivo
Pancreas = test: Drug uptake in albino F344/DuCrlCrlj rat pancreas at 5 mg/kg, po after 1 hr by liquid scintillation counting; type: ADME, organism-based; parameters: dose 5 mg/kg, dosed compound name [14C]CS-1036, route oral; details: in vivo
Blood = test: Drug uptake in albino F344/DuCrlCrlj rat blood assessed as ng equivalent of CS-1036 at 5 mg/kg, po after 72 hrs by liquid scintillation counting; type: ADME, organism-based; parameters: dose 5 mg/kg, dosed compound name [14C]CS-1036, route oral; details: in vivo
Method in brief: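 Male F344/DuCrlCrlj rats (159–167 g; n = 3 per time point) received a single oral dose of [14C]CS-1036 at 5 mg/kg. Blood was taken from the abdominal aorta at 1, 4, 8, 24, 72, 168 and 336 h. Radioactivity was counted by LSC with external-standard efficiency correction. Results were converted to ng equivalent of CS-1036/ml using specific activity and sample volume, and reported as mean + S.D.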

[4] = Drug uptake in albino F344/DuCrlCrlj rat trachea at 5 mg/kg, po after 24 hrs by liquid scintillation counting; type: ADME, organism-based; parameters: dose 5 mg/kg, dosed compound name [14C]CS-1036, route oral; details: in vivo
Liver = test: Drug uptake in albino F344/DuCrlCrlj rat liver assessed as ng equivalent of CS-1036 at 5 mg/kg, po after 24 hrs by liquid scintillation counting; type: ADME, organism-based; parameters: dose 5 mg/kg, dosed compound name [14C]CS-1036, route oral; details: in vivo
Large intestine [5] = test: Drug uptake in albino F344/DuCrlCrlj rat large intestine assessed as ng equivalent of CS-1036 at 5 mg/kg, po after 336 hrs by liquid scintillation counting; type: ADME, organism-based; parameters: dose 5 mg/kg, dosed compound name [14C]CS-1036, route oral; details: in vivo
Aorta = test: Drug uptake in albino F344/DuCrlCrlj rat aorta assessed as ng equivalent of CS-1036 at 5 mg/kg, po after 336 hrs by liquid scintillation counting; type: ADME, organism-based; parameters: dose 5 mg/kg, dosed compound name [14C]CS-1036, route oral; details: in vivo
[6] = Drug uptake in albino F344/DuCrlCrlj rat testis assessed as ng equivalent of CS-1036 at 5 mg/kg, po after 168 hrs by liquid scintillation counting; type: ADME, organism-based; parameters: dose 5 mg/kg, dosed compound name [14C]CS-1036, route oral; details: in vivo
Harderian gland [7] = test: Drug uptake in albino F344/DuCrlCrlj rat harderian gland assessed as ng equivalent of CS-1036 at 5 mg/kg, po after 168 hrs by liquid scintillation counting; type: ADME, organism-based; parameters: dose 5 mg/kg, dosed compound name [14C]CS-1036, route oral; details: in vivo
[8] = Drug uptake in albino F344/DuCrlCrlj rat trachea at 5 mg/kg, po after 1 hr by liquid scintillation counting; type: ADME, organism-based; parameters: dose 5 mg/kg, dosed compound name [14C]CS-1036, route oral; details: in vivo
Large intestine [9] = test: Drug uptake in albino F344/DuCrlCrlj rat large intestine at 5 mg/kg, po after 4 hrs by liquid scintillation counting; type: ADME, organism-based; parameters: dose 5 mg/kg, dosed compound name [14C]CS-1036, route oral; details: in vivo
Spleen = test: Drug uptake in albino F344/DuCrlCrlj rat spleen at 5 mg/kg, po after 1 hr by liquid scintillation counting; type: ADME, organism-based; parameters: dose 5 mg/kg, dosed compound name [14C]CS-1036, route oral; details: in vivo
Lung [10] = test: Drug uptake in albino F344/DuCrlCrlj rat lung assessed as ng equivalent of CS-1036 at 5 mg/kg, po after 336 hrs by liquid scintillation counting; type: ADME, organism-based; parameters: dose 5 mg/kg, dosed compound name [14C]CS-1036, route oral; details: in vivo
Small intestine [11] = test: Drug uptake in albino F344/DuCrlCrlj rat small intestine at 5 mg/kg, po after 168 hrs by liquid scintillation counting; type: ADME, organism-based; parameters: dose 5 mg/kg, dosed compound name [14C]CS-1036, route oral; details: in vivo
Harderian gland [12] = test: Drug uptake in albino F344/DuCrlCrlj rat harderian gland assessed as ng equivalent of CS-1036 at 5 mg/kg, po after 72 hrs by liquid scintillation counting; type: ADME, organism-based; parameters: dose 5 mg/kg, dosed compound name [14C]CS-1036, route oral; details: in vivo
[13] = Drug uptake in albino F344/DuCrlCrlj rat brown fat at 5 mg/kg, po after 8 hrs by liquid scintillation counting; type: ADME, organism-based, Brown adipose tissue; parameters: dose 5 mg/kg, dosed compound name [14C]CS-1036, route oral; details: in vivo
Plasma [14] = test: Drug uptake in albino F344/DuCrlCrlj rat plasma assessed as ng equivalent of CS-1036 at 5 mg/kg, po after 1 hr by liquid scintillation counting; type: ADME, organism-based; parameters: dose 5 mg/kg, dosed compound name [14C]CS-1036, route oral; details: in vivo
[15] = Drug uptake in albino F344/DuCrlCrlj rat eyeball at 5 mg/kg, po after 72 hrs by liquid scintillation counting; type: ADME, organism-based; parameters: dose 5 mg/kg, dosed compound name [14C]CS-1036, route oral; details: in vivo
Lung [16] = test: Drug uptake in albino F344/DuCrlCrlj rat lung at 5 mg/kg, po after 72 hrs by liquid scintillation counting; type: ADME, organism-based; parameters: dose 5 mg/kg, dosed compound name [14C]CS-1036, route oral; details: in vivo
Stomach = test: Drug uptake in albino F344/DuCrlCrlj rat stomach at 5 mg/kg, po after 1 hr by liquid scintillation counting; type: ADME, organism-based; parameters: dose 5 mg/kg, dosed compound name [14C]CS-1036, route oral; details: in vivo
Plasma [17] = test: Drug metabolism in albino F344/DuCrlCrlj rat plasma protein assessed as unbound parent compound and metabolite M1 level at 10 mg/kg, po administered for 5 days by liquid scintillation counting; type: ADME, organism-based; parameters: dose 10 mg/kg, dosed compound name [14C]CS-1036, route oral; details: in vivo, 120 h
Method in brief: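 Male F344/DuCrlCrlj rats (n = 3) received oral [14C]CS-1036 at 10 mg/kg/day for 5 days at 24-h intervals, with food freely available. Plasma was taken from the abdominal aorta 24 h after the fifth dose and pooled. It was precipitated with acetonitrile, and the pellets were washed with 0.4 M TCA, 80% methanol and 30% ether/ethanol until washes were below twice background. Pellets were HCl-hydrolysed, and recovered radioactivity was counted by LSC.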

Small intestine [18] = test: Drug uptake in albino F344/DuCrlCrlj rat small intestine assessed as ng equivalent of CS-1036 at 5 mg/kg, po after 336 hrs by liquid scintillation counting; type: ADME, organism-based; parameters: dose 5 mg/kg, dosed compound name [14C]CS-1036, route oral; details: in vivo
[19] = Drug uptake in albino F344/DuCrlCrlj rat skeletal muscle assessed as ng equivalent of CS-1036 at 5 mg/kg, po after 336 hrs by liquid scintillation counting; type: ADME, organism-based, Muscle tissue; parameters: dose 5 mg/kg, dosed compound name [14C]CS-1036, route oral; details: in vivo
Plasma [20] = test: Drug uptake in albino F344/DuCrlCrlj rat plasma at 5 mg/kg, po after 1 hr by liquid scintillation counting; type: ADME, organism-based; parameters: dose 5 mg/kg, dosed compound name [14C]CS-1036, route oral; details: in vivo
[21] = Drug uptake in albino F344/DuCrlCrlj rat brown fat assessed as ng equivalent of CS-1036 at 5 mg/kg, po after 4 hrs by liquid scintillation counting; type: ADME, organism-based, Brown adipose tissue; parameters: dose 5 mg/kg, dosed compound name [14C]CS-1036, route oral; details: in vivo
Small intestine [22] = test: Drug uptake in albino F344/DuCrlCrlj rat small intestine at 5 mg/kg, po after 1 hr by liquid scintillation counting; type: ADME, organism-based; parameters: dose 5 mg/kg, dosed compound name [14C]CS-1036, route oral; details: in vivo
[23] = Drug uptake in albino F344/DuCrlCrlj rat thyroid gland assessed as ng equivalent of CS-1036 at 5 mg/kg, po after 24 hrs by liquid scintillation counting; type: ADME, organism-based; parameters: dose 5 mg/kg, dosed compound name [14C]CS-1036, route oral; details: in vivo
Small intestine [24] = test: Drug uptake in albino F344/DuCrlCrlj rat small intestine at 5 mg/kg, po after 4 hrs by liquid scintillation counting; type: ADME, organism-based; parameters: dose 5 mg/kg, dosed compound name [14C]CS-1036, route oral; details: in vivo
Zone of skin = test: Drug uptake in albino F344/DuCrlCrlj rat skin assessed as ng equivalent of CS-1036 at 5 mg/kg, po after 8 hrs by liquid scintillation counting; type: ADME, organism-based; parameters: dose 5 mg/kg, dosed compound name [14C]CS-1036, route oral; details: in vivo
Thymus [25] = test: Drug uptake in albino F344/DuCrlCrlj rat thymus assessed as ng equivalent of CS-1036 at 5 mg/kg, po after 4 hrs by liquid scintillation counting; type: ADME, organism-based; parameters: dose 5 mg/kg, dosed compound name [14C]CS-1036, route oral; details: in vivo

- Radiolabel recovery (Harderian gland [1]): 17.1 ngequiv/g
- Radiolabel recovery [2]: 9 ngequiv/g
- Radiolabel recovery (Thymus [3]): 5.1 ngequiv/g
- Radiolabel recovery (Pancreas): 102 ngequiv/g
- Radiolabel recovery (Blood): 6.6 ngequiv/ml
- Radiolabel recovery [4]: 43.2 ngequiv/g
- Radiolabel recovery (Liver): 37 ngequiv/g
- Radiolabel recovery (Large intestine [5]): 6.02 ngequiv/g
- Radiolabel recovery (Aorta): 10.8 ngequiv/g
- Radiolabel recovery [6]: 3.81 ngequiv/g
- Radiolabel recovery (Harderian gland [7]): 9 ngequiv/g
- Radiolabel recovery [8]: 41.1 ngequiv/g
- Radiolabel recovery (Large intestine [9]): 5930 ngequiv/g
- Radiolabel recovery (Spleen): 65.6 ngequiv/g
- Radiolabel recovery (Lung [10]): 3.93 ngequiv/g
- Radiolabel recovery (Small intestine [11]): 13 ngequiv/g
- Radiolabel recovery (Harderian gland [12]): 67 ngequiv/g
- Radiolabel recovery [13]: 28.9 ngequiv/g
- Radiolabel recovery (Plasma [14]): 12.7 ngequiv/ml
- Radiolabel recovery [15]: 7.83 ngequiv/g
- Radiolabel recovery (Lung [16]): 51.3 ngequiv/g
- Radiolabel recovery (Stomach): 1670 ngequiv/g
- Radiolabel recovery (Plasma [17]): 11.3%
- Radiolabel recovery (Small intestine [18]): 1.92 ngequiv/g
- Radiolabel recovery [19]: 3.46 ngequiv/g
- Radiolabel recovery (Plasma [20]): 90.6 ngequiv/ml
- Radiolabel recovery [21]: 2.5 ngequiv/g
- Radiolabel recovery (Small intestine [22]): 52100 ngequiv/g
- Radiolabel recovery [23]: 20 ngequiv/g
- Radiolabel recovery (Small intestine [24]): 965 ngequiv/g
- Radiolabel recovery (Zone of skin): 71.6 ngequiv/g
- Radiolabel recovery (Thymus [25]): 2.8 ngequiv/g
Structure (SMILES): C[C@H]1O[C@@H](O[C@H]2[C@H](O)[C@@H](O)[C@@H](O[14C@H]3[14C@H](O)[14CH2]N[14C@@H]3[14CH2]O)O[C@@H]2CO)[C@H](O)[C@@H](O)[C@@H]1O
